Measurements reported in ChEMBL document CHEMBL1122263, “Resolution and absolute configuration of an ergoline-related dopamine agonist, trans-4,4a,5,6,7,8,8a,9-Octahydro-5-propyl-1H(or 2H)-pyrazolo[3,4-g]quinoline” (J Med Chem, 1983).
Several values for one entry are separate records, joined by “and”; a condition that tells them apart may be missing. Equal entries are not always repeated.

What was measured:
Rattus norvegicus [1] = test: Hypotensive activity when administered iv in pentobarbital-anesthetized, spontaneously hypertensive rats, at a dose 1 ug/kg; assay type: functional
How it was run: (§1)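 Spontaneously hypertensive rats under pentobarbital anesthesia, arterial BP recorded. Dosing iv, ip or intragastric at 1–1000 μg/kg. Value is maximum % change in BP, taken immediately after iv or within 30 min after ip/ig dosing. Mean ± SE of four rats.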

Rattus norvegicus [2] = test: Hypotensive activity when administered ip in pentobarbital-anesthetized, spontaneously hypertensive rats, at a dose 1000 ug/kg; assay type: functional; how it was run: as §1
Rattus norvegicus [3] = test: Hypotensive activity when administered ip in pentobarbital-anesthetized, spontaneously hypertensive rats, at a dose 100 ug/kg; assay type: functional; how it was run: as §1
Rattus norvegicus [4] = test: Hypotensive activity when administered ip in pentobarbital-anesthetized, spontaneously hypertensive rats, at a dose 10 ug/kg; assay type: functional; how it was run: as §1
Rattus norvegicus [5] = test: Hypotensive activity when administered iv in pentobarbital-anesthetized, spontaneously hypertensive rats, at a dose 10 ug/kg; assay type: functional; how it was run: as §1
Rattus norvegicus [6] = test: Hypotensive activity when administered ig in pentobarbital-anesthetized, spontaneously hypertensive rats, at a dose 100 ug/kg; assay type: functional; how it was run: as §1
Rattus norvegicus [7] = test: Effect of iv injection on arterial blood pressure in the anesthetized, spontaneously hypertensive rat at a dose 100 ug/kg
Rattus norvegicus [8] = test: Hypotensive activity when administered ig in pentobarbital-anesthetized, spontaneously hypertensive rats, at a dose 1000 ug/kg; assay type: functional; how it was run: as §1
Canis familiaris [9] = test: Effect of iv injection on arterial blood pressure in the anesthetized, normotensive dog at a dose 1000 ug/kg; assay type: functional, Canis lupus familiaris
Rattus norvegicus [10] = test: Effect of iv injection on arterial blood pressure in the anesthetized, spontaneously hypertensive rat at a dose 1000 ug/kg
Canis familiaris [11] = test: Effect of iv injection on arterial blood pressure in the anesthetized, normotensive dog at a dose 1 ug/kg; assay type: functional, Canis lupus familiaris
Canis familiaris [12] = test: Effect of iv injection on arterial blood pressure in the anesthetized, normotensive dog at a dose 100 ug/kg; assay type: functional, Canis lupus familiaris
Rattus norvegicus [13] = test: Effect (% reduction) on serum levels in reserpinized male rats at a dose, 0.03 umol/kg; assay type: functional
How it was run: (§2)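 Prolactin assay in reserpinized male rats, run by standard methods. Doses given orally; value is % reduction of serum prolactin versus control. Significance set at p < 0.05.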

Rattus norvegicus [14] = test: Effect (% reduction) on serum levels in reserpinized male rats at a dose, 0.17 umol/kg; assay type: functional; how it was run: as §2
Canis familiaris [15] = test: Effect of iv injection on arterial blood pressure in the anesthetized, normotensive dog at a dose 10 ug/kg; assay type: functional, Canis lupus familiaris
Felis catus [16] = test: Effect of iv injection on arterial blood pressure in the anesthetized, normotensive cat at a dose 10 ug/kg; assay type: functional
Rattus norvegicus [17] = test: Hypotensive activity when administered ig in pentobarbital-anesthetized, spontaneously hypertensive rats, at a dose 10 ug/kg; assay type: functional; how it was run: as §1
Rattus norvegicus [18] = test: Hypotensive activity when administered iv in pentobarbital-anesthetized, spontaneously hypertensive rats, at a dose 100 ug/kg; assay type: functional; how it was run: as §1
Rattus norvegicus [19] = test: Effect (% reduction) on serum levels in reserpinized male rats at a dose,0.017 umol/kg; assay type: functional; how it was run: as §2
Rattus norvegicus [20] = test: Effect of iv injection on arterial blood pressure in the anesthetized, spontaneously hypertensive rat at a dose 1 ug/kg
Rattus norvegicus [21] = test: Effect of iv injection on arterial blood pressure in the anesthetized, spontaneously hypertensive rat at a dose 10 ug/kg
Rattus norvegicus [22] = test: Effect (% reduction) on serum levels in reserpinized male rats at a dose, 0.3 umol/kg; assay type: functional; how it was run: as §2
Felis catus [23] = test: Effect of iv injection on arterial blood pressure in the anesthetized, normotensive cat at a dose 100 ug/kg; assay type: functional
Rattus norvegicus [24] = test: Hypotensive activity when administered iv in pentobarbital-anesthetized, spontaneously hypertensive rats, at a dose 1000 ug/kg; assay type: functional; how it was run: as §1
Rattus norvegicus [25] = test: Effect on Turning behavior in male rats with unilateral 6-hydroxydopamine-induced lesions of the nigrostriatal tract at 500 ug/kg ip; assay type: functional
How it was run: (§3)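 Rats carrying unilateral 6-hydroxydopamine lesions of the nigrostriatal tract, six per group, dosed ip. Contralateral turning recorded as: % of rats making at least one turn/min for 15 min; average turns in the first 15 min after turning began; turns in the first hour; and duration of turning in hours.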

Rattus norvegicus [26] = test: Hypotensive activity when administered iv in pentobarbital-anesthetized, spontaneously hypertensive rats, at a dose 0.1 ug/kg; assay type: functional
Rattus norvegicus [27] = test: Effect on turning behavior in male rats with unilateral 6-OH-Dopamine-induced lesions of the nigrostriatal tract at 100 ug/kg i.p.; assay type: functional; how it was run: as §3
Rattus norvegicus [28] = test: Hypotensive activity when administered iv in pentobarbital-anesthetized, spontaneously hypertensive rats, at a dose 1 ug/Kg; assay type: functional; how it was run: as §1
Rattus norvegicus [29] = test: Hypotensive activity when administered iv in pentobarbital-anesthetized, spontaneously hypertensive rats, at a dose 100 ug/Kg; assay type: functional; how it was run: as §1
Rattus norvegicus [30] = test: Hypotensive activity when administered iv in pentobarbital-anesthetized, spontaneously hypertensive rats, at a dose 10 ug/Kg; assay type: functional; how it was run: as §1
Rattus norvegicus [31] = test: Hypotensive activity when administered iv in pentobarbital-anesthetized, spontaneously hypertensive rats, at a dose 1000 ug/Kg; assay type: functional; how it was run: as §1
Rattus norvegicus [32] = species: Rattus norvegicus; test: Effect of lordotic behavior of rats preinjection lordosis-to-mount ratio; assay type: functional
How it was run: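 Chronically ovariectomized Long-Evans hooded rats primed with 100 μg estrone sc in sesame oil 48 h before testing. Lordosis-to-mount ratio scored over 15 mounts by a sexually active male before injection. Drug given sc at 25 μg/kg in 1 mM ascorbic acid/1 mM acetic acid; retested 90 min later. N = 20; X ± SE.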

**Q.** What does the source list for `CCCN1CCC[C@@H]2Cc3n[nH]cc3CC21` (mixture of isomers)?
**A.** BP change (Rattus norvegicus [1]): -12.7%; BP change (Rattus norvegicus [2]): -45.7%; BP change (Rattus norvegicus [3]): -40.5%; BP change (Rattus norvegicus [4]): -6.1%; BP change (Rattus norvegicus [5]): -22.4%; BP change (Rattus norvegicus [6]): -27.6%; BP change (Rattus norvegicus [7]): -32%; BP change (Rattus norvegicus [8]): -50.7%; BP change (Canis familiaris [9]): -46%; BP change (Rattus norvegicus [10]): -52%; BP change (Canis familiaris [11]): -15%; BP change (Canis familiaris [12]): -45%; Reduction (Rattus norvegicus [13]): 20%; Reduction (Rattus norvegicus [14]): 65%; BP change (Canis familiaris [15]): -34%; BP change (Felis catus [16]): -23%; BP change (Rattus norvegicus [17]): -5.4%; BP change (Rattus norvegicus [18]): -32%; Reduction (Rattus norvegicus [19]): 19%; BP change (Rattus norvegicus [20]): -13%; BP change (Rattus norvegicus [21]): -22%; Reduction (Rattus norvegicus [22]): 76%; BP change (Felis catus [23]): -45%; BP change (Rattus norvegicus [24]): -52.2%

**Q.** With `CCCN1CCC[C@@H]2Cc3n[nH]cc3CC21` (single isomer, unassigned; (+)) as the molecule, how does the Activity (Rattus norvegicus [25]) read?
**A.** 0%

**Q.** And the BP change (Rattus norvegicus [26])?
**A.** -8.5%

**Q.** What about the Activity (Rattus norvegicus [27]) of the same molecule?
**A.** 0% and 0

**Q.** What about the BP change (Rattus norvegicus [28]) of the same molecule?
**A.** -5.1%

**Q.** And the BP change (Rattus norvegicus [29])?
**A.** -4.6%

**Q.** What about the BP change (Rattus norvegicus [30]) of the same molecule?
**A.** -5%

**Q.** And the BP change (Rattus norvegicus [31])?
**A.** -6.4%

**Q.** What about the L/M ratio (Rattus norvegicus [32]) of the same molecule?
**A.** 0.12

**Q.** With `CCCN1CCC[C@@H]2Cc3n[nH]cc3CC21` (single isomer, unassigned; (-)) as the molecule, how does the Activity (Rattus norvegicus [25]) read?
**A.** 100%

**Q.** And the BP change (Rattus norvegicus [26])?
**A.** -7.7%

**Q.** What about the BP change (Rattus norvegicus [28]) of the same molecule?
**A.** -14.3%

**Q.** What about the BP change (Rattus norvegicus [29]) of the same molecule?
**A.** -38.6%

**Q.** And the BP change (Rattus norvegicus [30])?
**A.** -25.2%

**Q.** What about the Reduction (Rattus norvegicus [13]) of the same molecule?
**A.** 38%

**Q.** What about the Reduction (Rattus norvegicus [14]) of the same molecule?
**A.** 73%

**Q.** What about the Reduction (Rattus norvegicus [19]) of the same molecule?
**A.** 26%

**Q.** And the Reduction (Rattus norvegicus [22])?
**A.** 88%

**Q.** For `CN1CCc2cccc3c2[C@H]1Cc1ccc(O)c(O)c1-3` [APOMORPHINE], which Activity (Rattus norvegicus [25]) is on record?
**A.** 100%
